This experiment relates to CHO-XBP1 cytotoxicity, ATPlite luminescence, 6 h. The experiment is described as follows: CHO-XBP1 cell viability loss – 6 h exposure, ATPlite luminescence, cytotoxicity control for UPR apoptotic arm activator project, SAR follow-up (AID 588570). The method, boiled down:
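Test system: CHO-XBP1 cells / Technique: ATP-based luminescence with ATPLite 1-Step reagent / Medium: F12 plus 10% FBS / Doses: dose-response series, DMSO ≤1% / Incubation: 16-18 h attachment, 6 h exposure, 37 °C, 5% CO2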

Drawing on PubChem BioAssay AID588570 (Sanford-Burnham Center for Chemical Genomics, 2011), this text covers IC50 for 30 molecules.

Each structure is given as a SMILES string. Active and inactive are the calls of the source.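 Rule for the calls: active = mean IC50 at or below 20 µM in a cell killing test; inactive = the rest.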

`O=C(Nc1nc2ccc(Cl)cc2s1)c1ccccn1`: the IC50 was 3.81 µM. The value for `CC1CCN(S(=O)(=O)c2ccc(NC(=O)c3ccc([N+](=O)[O-])o3)cc2)CC1` was > 80 µM (inactive); that for `O=C(Nc1ccc(S(=O)(=O)N2CCNCC2)cc1)c1ccc([N+](=O)[O-])o1` was > 80 µM (inactive); that for `CC1(C)CCN(S(=O)(=O)c2ccc(NC(=O)c3ccc([N+](=O)[O-])o3)cc2)CC1` was > 80 µM (inactive). The figure for `O=C(Nc1ccc(S(=O)(=O)c2ccccc2)cc1)c1ccc([N+](=O)[O-])o1` is > 80 µM (inactive). As to `O=C(Nc1ccc(S(=O)(=O)N2CCC(Cl)CC2)cc1)c1ccc([N+](=O)[O-])o1`, the IC50 was > 80 µM (inactive). The value for `O=C(Nc1nc2cccc(F)c2s1)c1ccccn1` was 7.08 µM. The value for `O=C(Nc1ccc(S(=O)(=O)N2CCOCC2)cc1)c1ccc([N+](=O)[O-])s1` was > 80 µM (inactive); that for `CC1CN(S(=O)(=O)c2ccc(NC(=O)c3ccc([N+](=O)[O-])o3)cc2)CC(C)O1` (stereo not given) was > 80 µM (inactive). The figure for `Cc1cc(C)c2nc(NC(=O)c3ccccn3)sc2c1` is 15.2 µM; for `O=C(Nc1nc2c(F)cccc2s1)c1ccccn1` it is 4.11 µM; for `O=C(Nc1nc2ccc(F)cc2s1)c1ccccn1` it is 4.78 µM. Regarding `O=C(Nc1nc2c(F)ccc(F)c2s1)c1ccccn1`, the IC50 is 32.3 µM (inactive).

As for `O=C(Nc1ccc(S(=O)(=O)C2CCCCC2)cc1)c1ccc([N+](=O)[O-])o1`, the IC50 was > 80 µM (inactive).

Turning to `O=C(Nc1nc2c(Cl)cc(Cl)cc2s1)c1ccccn1`, the IC50 is > 80 µM (inactive). The figure for `O=C(Nc1ccc(S(=O)(=O)N2CCCC2)cc1)c1ccc([N+](=O)[O-])o1` is 74.6 µM (inactive). Take `O=C(Nc1nc2c(F)c(F)ccc2s1)c1ccccn1`: the IC50 was 4.29 µM. With `O=C(Nc1nc2ccc(C(F)(F)F)cc2s1)c1ccccn1`, the IC50 was 4.62 µM. The figure for `O=C(Nc1nc2c(F)cc(F)cc2s1)c1ccccn1` is 10.7 µM. The value for `O=C(Nc1ccc(S(=O)(=O)N2CCOCC2)cc1)c1ccc([N+](=O)[O-])o1` was > 80 µM (inactive). The figure for `O=C(Nc1nc2cc(F)c(F)cc2s1)c1ccccn1` is 5.1 µM; for `O=C(Nc1ccc(S(=O)(=O)N2CCC(O)CC2)cc1)c1ccc([N+](=O)[O-])o1` it is > 80 µM (inactive). As for `O=C(Nc1ccc(S(=O)(=O)C2CCOCC2)cc1)c1ccc([N+](=O)[O-])o1`, the IC50 is > 80 µM (inactive). The value for `CC(C)(C)C1CCN(S(=O)(=O)c2ccc(NC(=O)c3ccc([N+](=O)[O-])o3)cc2)CC1` was > 80 µM (inactive); that for `O=C(Nc1ccc(S(=O)(=O)N2CCCCC2)cc1)c1ccc([N+](=O)[O-])o1` was > 80 µM (inactive); that for `O=C(Nc1nc2ccc(F)c(F)c2s1)c1ccccn1` was 14 µM.

For `O=C(Nc1nc2cc(F)ccc2s1)c1ccccn1`, the IC50 is 2.62 µM. The value for `O=C(Nc1ccc(S(=O)(=O)N2CCC3(CCCCC3)CC2)cc1)c1ccc([N+](=O)[O-])o1` was > 80 µM (inactive). In the case of `O=C(Nc1ccc(S(=O)(=O)N2CCC(F)CC2)cc1)c1ccc([N+](=O)[O-])o1`, the IC50 was > 80 µM (inactive). On to `O=C(Nc1nc2cc(F)cc(F)c2s1)c1ccccn1`, for which the IC50 is 9.35 µM.
